Legend:
Format in all cases: functional
[1] = tested on: HCC 2998; assay: Growth inhibition of human HCC2998 cells after 48 hrs by SRB assay; details: HCC 2998, 48 h
Summary of the method: (§1)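 NCI-60 panel protocol with adherent lines. Cells were seeded at 5,000–40,000 cells/well, depending on doubling time, and pre-incubated 24 h at 37 °C, 5% CO₂. Time-zero plates were TCA-fixed at drug addition. Drugs were dissolved in DMSO and exposed for 48 h. Cells were fixed with cold TCA (final 10%) for 60 min at 4 °C, stained with 0.4% SRB in 1% acetic acid for 10 min, solubilized with 10 mM trizma base, and read at A515.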

[2] = tested on: SW-620; assay: Growth inhibition of human SW620 cells after 48 hrs by SRB assay; details: SW-620, 48 h
Summary of the method: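 NCI 60-cell panel, five-dose format: cells plated at 5,000–40,000/well by doubling time, preincubated 24 h at 37 °C, 5% CO2; time-zero plates TCA-fixed. Compound dissolved in DMSO, five concentrations (0.01, 0.1, 1, 10, 100 µM) plus control, 48 h. Cells fixed with cold TCA, stained with 0.4% SRB in 1% acetic acid, bound dye solubilized in 10 mM trizma base, absorbance at 515 nm. GI50 taken from [(Ti–Tz)/(C–Tz)]×100 = 50.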

[3] = tested on: ACHN; assay: Growth inhibition of human ACHN cells after 48 hrs by SRB assay; summary of the method: as §1
[4] = tested on: MOLT-4; assay: Growth inhibition of human MOLT4 cells after 48 hrs by SRB assay; details: MOLT-4, 48 h
Summary of the method: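 Suspension leukemia lines were run in the NCI-60 SRB format. Cells were plated at 5,000–40,000 cells/well and pre-incubated 24 h at 37 °C, 5% CO₂, with time-zero plates fixed at drug addition. Drug exposure in DMSO-derived dilutions lasted 48 h. Settled cells were fixed with 80% TCA (final 16%), stained with 0.4% SRB, solubilized in 10 mM trizma base, and read at 515 nm. Percent growth was taken relative to the time-zero and control readings.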

[5] = tested on: MDA-MB-468; assay: Growth inhibition of human MDA-MB-468 cells after 48 hrs by SRB assay; details: MDA-MB-468, 48 h; summary of the method: as §1
[6] = read-out: LC50 (the source's name)

SMILES: COc1ccc(C2CC(c3nc4ccccc4[nH]3)=NN2c2ccccc2)cc1OC (stereo not given)
- GI50 [1]: 12.4 µM
- TGI [1]: 26.1 µM
- CC50 [1, 6]: 55 µM
- GI50 [2]: 6.45 µM
- TGI [2]: 23.3 µM
- CC50 [2, 6]: 65.7 µM
- GI50 [3]: 14 µM
- TGI [3]: > 100 µM
- CC50 [3, 6]: > 100 µM
- GI50 [4]: 17.9 µM
- TGI [4]: > 100 µM
- CC50 [4, 6]: > 100 µM
- GI50 [5]: 5.25 µM
- TGI [5]: 21.2 µM
- CC50 [5, 6]: 64.9 µM

Source: ChEMBL document CHEMBL1154686, “Pyrazoline bearing benzimidazoles: search for anticancer agent” (2010)
